The subject of series [1] is Mus musculus. The series can be described thus: Analgesic activity in icv dosed CD1 mouse assessed as inhibition of heat-induced jumping behaviour after 5 to 30 mins by hot plate method. Format: functional. The procedure, abridged:
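Male CD-1 mice (25–30 g), lightly isoflurane-anaesthetised, injected i.c.v. 2 mm caudal and 2 mm lateral of bregma, 3 mm depth, 5 µL; various doses. Plate held at 55.0 ± 0.1 °C; latency to paw licking or jumping, 60 s cut-off. Baseline is the mean of three readings 15 min apart; readings at 5, 10, 15, 20 and 30 min. Result as %MPE; AD50 with 95% confidence limits by graded dose–response.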
In general terms: Hot-plate and tail-flick tests time the reaction to a heat stimulus.

The subject of series [2] is Mus musculus. In words: Antinociceptive effect in icv dosed CD1 mouse assessed as increase in tail-flick latency period by tail flick test. Format: functional. The procedure, abridged: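 Male CD-1 mice (25–30 g) given i.c.v. injection under light isoflurane (2 mm caudal/2 mm lateral of bregma, 3 mm deep, 5 µL), various doses. Radiant infrared heat focused 3–4 cm from tail tip; withdrawal latency with 15 s cut-off. Baseline is the mean of three readings 15 min apart; readings at 5–30 min. Result as %MPE; AD50 with 95% confidence limits by graded dose–response.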

The target of series [3] is Delta-type opioid receptor (Rattus norvegicus, UniProt P33533). The series can be described thus: Displacement of [3H]Ile5,6deltorphin-2 from delta opioid receptor in Wistar rat brain membranes by liquid scintillation counting. The class given is cell membranes, Membrane. In general terms: Displacement assays read how much labelled ligand stays bound in the presence of the test substance.
Delta-type opioid receptor, sequence (P33533 whole entry): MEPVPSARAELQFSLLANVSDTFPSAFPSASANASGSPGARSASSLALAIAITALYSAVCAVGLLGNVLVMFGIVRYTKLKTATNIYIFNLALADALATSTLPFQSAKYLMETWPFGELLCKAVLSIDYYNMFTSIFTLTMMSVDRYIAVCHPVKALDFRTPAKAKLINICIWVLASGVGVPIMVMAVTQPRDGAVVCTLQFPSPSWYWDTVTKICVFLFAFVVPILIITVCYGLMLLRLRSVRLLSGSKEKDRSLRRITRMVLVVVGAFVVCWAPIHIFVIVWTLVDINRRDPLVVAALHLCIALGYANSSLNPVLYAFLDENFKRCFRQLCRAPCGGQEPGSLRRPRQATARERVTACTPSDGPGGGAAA

The next series concerns the target Mu-type opioid receptor (Rattus norvegicus, UniProt P33535). The series can be described thus: Displacement of [3H]DAMGO from mu opioid receptor in Wistar rat brain membranes by liquid scintillation counting. Format: cell membranes, Membrane.
The species entered for a further series is Rattus norvegicus. The series can be described thus: Selectivity ratio of Ki for delta opioid receptor in Wistar rat brain membranes to Ki for mu opioid receptor in Wistar rat brain membranes. Format: cell membranes. Conditions: Membrane. The procedure, abridged: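 Washed Wistar rat brain membranes (0.2–0.4 mg/ml protein) incubated 30 min at 25 °C in 50 mM Tris-HCl pH 7.4 with BSA, captopril, bestatin and phosphoramidon (1 µM each). Radioligands were [3H]DAMGO (0.9–1.2 nM, μ) or [3H]Ile5,6-deltorphin-2 (0.8–1.3 nM, δ); competitor at 10^-11–10^-5 M; nonspecific binding with 10 µM naloxone. Filtration and scintillation counting; Ki by Cheng–Prusoff; δ/μ Ki ratio.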

Series [4] can be described thus: Half life in human plasma at 100 ug/mL. Format: ADME, cell-free. The procedure, abridged: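 Thawed human plasma spiked with compound in DMSO to 100 µg/mL final, incubated at 37 °C. Samples taken at set times were quenched with 5% ZnSO4/MeOH/ACN (5:3:2), centrifuged, and the supernatant analysed by reversed-phase HPLC-UV (275 or 254 nm). Calibration range 10–100 µg/mL. Three independent experiments.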

SMILES strings stand for the structures. Calls of active or inactive are those of the source. Non-standard residues stand in square brackets, D forms with d. Residues, ends and D or L forms follow the SMILES beside them. *: point of attachment. NHCH2CH2OH = OCCN*; Sar = CNCC(=O)O Some results are limits rather than exact numbers.

Mu-type opioid receptor, sequence (P33535 whole entry): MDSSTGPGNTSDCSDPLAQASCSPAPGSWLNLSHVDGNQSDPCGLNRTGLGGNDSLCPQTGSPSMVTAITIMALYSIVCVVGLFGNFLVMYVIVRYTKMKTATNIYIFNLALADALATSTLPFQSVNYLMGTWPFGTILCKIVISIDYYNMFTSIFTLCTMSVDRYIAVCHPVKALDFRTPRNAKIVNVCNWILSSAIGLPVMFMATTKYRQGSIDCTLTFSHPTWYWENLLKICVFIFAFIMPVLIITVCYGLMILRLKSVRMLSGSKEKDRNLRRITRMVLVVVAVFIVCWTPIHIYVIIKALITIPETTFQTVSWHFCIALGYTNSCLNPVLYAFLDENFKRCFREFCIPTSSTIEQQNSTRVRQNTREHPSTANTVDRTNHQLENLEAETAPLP

For `NC(=O)[C@H](Cc1ccccc1)NC(=O)[C@H](Cc1ccccc1)NC(=O)[C@@H]1CCCN1C(=O)[C@@H](N)Cc1ccc(O)cc1` [ENDOMORPHIN 2], the values for the AD50 in the series on Mus musculus [1] and with Mus musculus [2] were 2.29 nmol and 1.49 nmol, respectively.

In the case of `C[C@@H](NC(=O)[C@@H](N)Cc1ccc(O)cc1)C(=O)NCC(=O)N(C)[C@@H](Cc1ccccc1)C(=O)NCCO` [DAMGO], the Ki – broadly, the dissociation constant of the complex between target and ligand, obtained from inhibition or displacement – in series [3] is above 10000 nM.

Compound `CC[C@H](C)[C@H](NC(=O)[C@H](CCC(=O)O)NC(=O)[C@H](Cc1ccccc1)NC(=O)[C@H](C)NC(=O)[C@@H](N)Cc1ccc(O)cc1)C(=O)N[C@H](C(=O)NCC(N)=O)[C@@H](C)CC` gave a Ki at Mu-type opioid receptor above 10000 nM.

For the compound `N[C@@H](Cc1ccc(O)cc1)C(=O)N1CCC[C@H]1C(=O)N[C@@H](Cc1ccccc1)C(=O)N[C@@H](Cc1ccccc1)C(=O)NCCO.O=C(O)C(F)(F)F`, the Ratio Ki in the series listed under Rattus norvegicus was 8.9. Also, the Ki in series [3] came to 799 nM; on Mu-type opioid receptor it was 90 nM. In addition, the AD50 with Mus musculus [1] was 6.66 nmol; in the series with Mus musculus [2], 3.44 nmol.

Turning to `CN(C(=O)[C@@H]1CCCN1C(=O)[C@@H](N)Cc1ccc(O)cc1)[C@@H](Cc1ccccc1)C(=O)N[C@@H](Cc1ccccc1)C(=O)NCCO.O=C(O)C(F)(F)F`, the Ki in series [3] was above 10000 nM; on Mu-type opioid receptor it was 155 nM. The AD50 in the series on Mus musculus [1] stood at 9.6 nmol; with Mus musculus [2], 3.03 nmol.

On to `CN(C(=O)[C@H](Cc1ccccc1)NC(=O)[C@@H]1CCCN1C(=O)[C@@H](N)Cc1ccc(O)cc1)[C@@H](Cc1ccccc1)C(=O)NCCO.O=C(O)C(F)(F)F`, for which, in the series filed under Rattus norvegicus, the Ratio Ki turned out to be 17.2. Also, the Ki is 3860 nM in series [3] and 224 nM at Mu-type opioid receptor. Also, the results for the AD50 with Mus musculus [1] and in the series on Mus musculus [2] were 9.44 nmol and 5.56 nmol, respectively.

For the compound `CN(C(=O)[C@H](Cc1ccccc1)N(C)C(=O)[C@@H]1CCCN1C(=O)[C@@H](N)Cc1ccc(O)cc1)[C@@H](Cc1ccccc1)C(=O)NCCO.O=C(O)C(F)(F)F`, the Ratio Ki in the series listed under Rattus norvegicus is 188. Also, the figures for the inhibitory constant (Ki) (in series [3]; on Mu-type opioid receptor) were 6400 nM and 34 nM, respectively. For the same compound, the values for the AD50 in the series on Mus musculus [1] and in the series on Mus musculus [2] were 3.77 nmol and 2.65 nmol, respectively. In series [4], the half-life (as a rule, the time in which the quantity being followed falls by half) at 100 ug/mL is 40 min.

Consider `CN(CC(=O)N[C@@H](Cc1ccccc1)C(=O)NCCO)C(=O)[C@@H]1CCCN1C(=O)[C@@H](N)Cc1ccc(O)cc1` (H-YP[Sar]F-NHCH2CH2OH), for which the Ki (in series [3]; at Mu-type opioid receptor) was above 10000 nM throughout. Moreover, the AD50 result in the series on Mus musculus [1] and in the series on Mus musculus [2] was “inactive” each time.

These data come from ChEMBL document CHEMBL2424567, “Hybrid peptides endomorphin-2/DAMGO: design, synthesis and biological evaluation” (Eur J Med Chem, 2013).
